Measured values from PubChem BioAssay.
Active and inactive are the calls of the source.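 The calls were made as follows, unless noted: active = visually confirmed hit in the image check and inhibition above 20%; inconclusive = visually confirmed hit but inhibition not above 20%; inactive = no visual hit in the image check.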

Key:
[1] = inhibitors of TNFa-induced NFkB p65 translocation, primary screen, imaging, HUVEC, MLSMR starter and 10KST1 sets (AID 438;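 active = inhibition above 20% together with a positive visual image hit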;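 also: compound added about 3h40 before a 20 min TNFalpha stimulation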;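 as to inhibition: signal is the nuclear over cytoplasmic p65 intensity ratio per well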); conditions: HUVEC TNFa-induced p65 nuclear translocation; cell count: measured here: nuclei count (cytotoxicity indicator), at 2.08 µM; inhibition: at 2 µM, stronger effect = higher value, 0% TNFa-plus-vehicle, 100% no-TNFa wells
[2] = inhibitors of mutant huntingtin aggregation, primary screen, imaging, exon1htt(103Q)mCFP cells, high-content imaging (AID 483;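 active = visual image review flags a hit and inhibition of aggregation exceeds 20%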;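 also: compound exposure lasted 3 days before fixation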;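 as to nuclei count: percent of the per-plate median nuclei count of sample wells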); conditions: exon1htt(103Q)mCFP cell line, aggregate imaging, at 2 µM; inhibition of aggregation: stronger effect = higher value; nuclei count: measured here: cell count, toxicity
[3] = inhibitors of E-selectin induction by TNFa, primary screen, imaging, HUVEC, immunofluorescence, MLSMR starter and 10KST1 sets (AID 487); conditions: HUVEC TNFalpha-induced E-selectin immunofluorescence imaging, at 2 µM; inhibition: stronger effect = higher value; nuclei count: measured here: cell number, toxicity;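 as to inhibition: signal is fraction of cell area covered by stained E-selectin grains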;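 as to nuclei count: 100% = median nuclei count of all wells on the same plate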
[4] = molecular target: Voltage-gated potassium channel subunit beta-2 (Rattus norvegicus) (UniProt P62483); experiment: KvBeta enzyme negative modulators, primary screen, biochemical, NADPH fluorescence (AID 622;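 active = fluorescence slope higher than the sample average by over 3 SD, cut at about -0.22 in these data, passing the limit was not always enough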;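 also: slope of raw intensity against log time taken from 70 to 1610 s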); conditions: recombinant KvBeta, 4-cyanobenzaldehyde reduction, at 10 µM, stronger effect = higher value
Chain of Voltage-gated potassium channel subunit beta-2 (Rattus norvegicus) (P62483 whole entry, looked up): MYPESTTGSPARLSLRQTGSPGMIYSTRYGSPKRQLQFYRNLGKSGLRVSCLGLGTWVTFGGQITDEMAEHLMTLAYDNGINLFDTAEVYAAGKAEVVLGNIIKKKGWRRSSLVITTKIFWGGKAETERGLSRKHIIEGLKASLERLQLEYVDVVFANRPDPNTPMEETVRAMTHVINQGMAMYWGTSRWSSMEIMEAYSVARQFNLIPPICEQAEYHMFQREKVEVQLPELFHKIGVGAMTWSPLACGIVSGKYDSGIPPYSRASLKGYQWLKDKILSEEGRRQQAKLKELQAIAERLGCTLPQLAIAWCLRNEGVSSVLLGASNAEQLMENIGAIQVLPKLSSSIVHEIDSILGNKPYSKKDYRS

[5] = molecular target: Voltage-gated potassium channel subunit beta-2 (Rattus norvegicus) (UniProt P62483); experiment: KvBeta positive modulators, primary screen, biochemical, NADPH fluorescence (AID 623;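 active = NADPH fluorescence slope more negative than the mean of all samples by about 3 SD, 99.7% confidence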;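 also: fluorescence intensity change per second fitted from 20 to 320 s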); conditions: Recombinant KvBeta, NADPH fluorescence decrease slope, 10 min; at 10 µM; stronger effect = lower value
[6] = molecular target: Muscarinic acetylcholine receptor M4 (Homo sapiens) (UniProt P08173); experiment: compounds altering M4/GIRK thallium flux, either direction, primary screen, M4 allosteric agonist project, cell-based, HEK293 M4/GIRK, BTC-AM (AID 625;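 active = fluorescence slope after compound addition differing from the mean of all tested samples at 99.7% confidence, mostly higher but some lower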;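 also: thallium influx through GIRK channels coupled to M4 in HEK293 cells with BTC-AM dye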); conditions: at 10 µM, actives lie on both sides
Chain of Muscarinic acetylcholine receptor M4 (Homo sapiens) (P08173 whole entry, looked up): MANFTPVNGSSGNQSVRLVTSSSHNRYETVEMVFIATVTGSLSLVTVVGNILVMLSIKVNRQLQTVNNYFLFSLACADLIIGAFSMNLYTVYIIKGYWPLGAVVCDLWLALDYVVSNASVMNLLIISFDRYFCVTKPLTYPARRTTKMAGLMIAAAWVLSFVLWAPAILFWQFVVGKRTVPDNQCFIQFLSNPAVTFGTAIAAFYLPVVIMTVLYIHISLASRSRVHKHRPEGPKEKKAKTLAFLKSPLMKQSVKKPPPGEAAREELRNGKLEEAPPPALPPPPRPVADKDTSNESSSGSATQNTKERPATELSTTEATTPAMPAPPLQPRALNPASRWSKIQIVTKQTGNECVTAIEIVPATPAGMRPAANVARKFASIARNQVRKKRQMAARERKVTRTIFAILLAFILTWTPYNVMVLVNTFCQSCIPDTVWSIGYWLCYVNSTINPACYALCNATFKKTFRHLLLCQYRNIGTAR
Procedure, shortened: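 Assay system: HEK293 cells with M4 receptor and GIRK channels / Controls: carbachol and DMSO controls / Schedule: 1 h dye loading, 2 min kinetic read / Technique: kinetic fluorescence with BTC-AM dye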

[7] = inhibitors of Sendai virus-induced IRF3 signaling, primary screen, TLR/RLR signaling modifier project, cell-based, Sendai virus stimulus, luciferase, 10K MLSCN set (AID 602276;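 active = inhibition at or above 50% at 10 µM; inactive = inhibition below 50%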;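 also: firefly luciferase from ISG56 promoter only with Renilla not read in this screen; 0% = Sendai virus plus DMSO and 100% = medium plus DMSO without virus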); conditions: HEK293 RL24 IRF3 luciferase reporter, at 10 µM, stronger effect = higher value
[8] = inhibitors of poly I:C-induced TLR3 signaling, primary screen, cell-based, poly I:C stimulus, luciferase, 10K MLSCN set (AID 602277;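 active = inhibition of the reporter signal at or above 50%; inactive = inhibition below 50%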); conditions: HEK293-TLR3 RL24 IRF3 luciferase reporter, at 10 µM, stronger effect = higher value

SMILES	cell count [1]	inhibition [1]	inhibition of aggregation [2]	nuclei count [2] [%]	inhibition [3]	nuclei count [3] [%]	fluorescence slope [4]	NADPH fluorescence slope [5]	fluorescence slope [6]	inhibition [7]	inhibition [8]
COC(=O)c1ccccc1NC(=O)c1noc2c1CC(C(C)(C)C)CC2 (stereo not drawn)	216	4.9% (inactive)	0.9% (inactive)	104	-31.4% (inactive)	116	-0.559 (inactive)	-3.2e-05 (inactive)	0.00974 (inactive)	8.65% (inactive)	4.53% (inactive)
O=C(NC1CCCC1)c1ccc(S(=O)(=O)N2CCCC2)cc1	452	-8% (inactive)	1.5% (inactive)	104	-93.7% (inactive)	120	-0.344 (inactive)	-1.7e-05 (inactive)	0.0102 (inactive)	-19.5% (inactive)	-26.9% (inactive)
O=C(CN1C(=O)COc2ccccc21)NCCCN1CCN(Cc2ccccc2)CC1	470	-2.6% (inactive)	0.5% (inactive)	91.9	-131% (inactive)	232	-0.581 (inactive)	-8.3e-06 (inactive)	0.00512 (inactive)	-9.51% (inactive)	-8.02% (inactive)
Cc1noc(C)c1S(=O)(=O)N1CCC(C(=O)Nc2ccccn2)CC1	281	-5.2% (inactive)	-0.6% (inactive)	96.1	-46% (inactive)	128	-0.404 (inactive)	3.5e-05 (inactive)	0.00606 (inactive)	13.8% (inactive)	21.1% (inactive)
Cn1ccnc1C(O)c1ccco1 (stereo not drawn)	722	3.3% (inactive)	-15.7% (inactive)	97.2	-146% (inactive)	129	-0.422 (inactive)	2.5e-05 (inactive)	0.00477 (inactive)	15.2% (inactive)	13.2% (inactive)
CC1CCN(C(=O)C2CCN(S(=O)(=O)c3cnc[nH]3)CC2)CC1	464	2.5% (inactive)	22% (inactive)	90.5	-170% (inactive)	116	-0.553 (inactive)	-1.4e-05 (inactive)	0.00577 (inactive)	15.5% (inactive)	19.2% (inactive)
CN(C(=O)c1c(Cl)nc2sccn12)C1CCCCC1	456	9.8% (inactive)	-13.5% (inactive)	104	-498% (inactive)	162	-0.464 (inactive)	-5.9e-05 (inactive)	0.00592 (inactive)	10.8% (inactive)	6.58% (inactive)
CCOc1cc(S(=O)(=O)NCc2ccccn2)c(C)cc1C	412	-15.9% (inactive)	-0.5% (inactive)	112	-20% (inactive)	68.1	-0.44 (inactive)	-3.9e-05 (inactive)	0.0075 (inactive)	8.05% (inactive)	20.9% (inactive)
CCOc1cc(C(=O)N2CCN(c3ccccc3)CC2)cc(OCC)c1OCC	284	14.5% (inactive)	39.7% (active)	88.2	11.1% (inactive)	90.3	-0.559 (inactive)	-2.8e-05 (inactive)	0.00369 (inactive)	12.4% (inactive)	15.3% (inactive)
COCCOC(=O)C1=C(C)Nc2ncnn2C1c1ccc(F)cc1 (stereo not drawn)	743	-0.4% (inactive)	24.6% (inactive)	71.5	12.9% (inactive)	124	-0.369 (inactive)	-0.000107 (inactive)	0.00592 (inactive)	6.2% (inactive)	19.4% (inactive)
c1nnc(NC2=NCCCCC2)s1	630	-18.3% (inactive)	0.1% (inactive)	105	33.9% (inactive)	124	-0.346 (inactive)	-1.1e-05 (inactive)	0.00597 (inactive)	-16.9% (inactive)	-29.4% (inactive)
O=C1CN=C(Nc2cccc(C(F)(F)F)c2)N1C1CCCC1	421	4.8% (inactive)	-11% (inactive)	107	-375% (inactive)	149	-0.436 (inactive)	-0.000109 (inactive)	0.00643 (inactive)	-11.3% (inactive)	-11.6% (inactive)
Cc1sc2nc(SCC(=O)NCc3ccco3)n(CCc3ccccc3)c(=O)c2c1C	589	-17.7% (inactive)	-11.6% (inactive)	101	-45.3% (inactive)	108	-0.394 (inactive)	5.5e-06 (inactive)	0.0086 (inactive)	13.1% (inactive)	0.6% (inactive)
Cc1ccc(S(=O)(=O)N2CCC(C(=O)N[C@@H](Cc3ccccc3)C(=O)O)CC2)cc1	332	-14.4% (inactive)	11.7% (inactive)	99.8	41.9% (inactive)	97.6	-0.563 (inactive)	-4.9e-05 (inactive)	0.00616 (inactive)	-10.7% (inactive)	-5.08% (inactive)
Nc1nc(-c2ccc(Cl)cc2)cc(C(F)(F)F)n1	439	2.1% (inactive)	4.9% (inactive)	103	-16.4% (inactive)	109	-0.582 (inactive)	-1.9e-07 (inactive)	0.00927 (inactive)	1.69% (inactive)	-12.7% (inactive)
Cc1ccc(OC(=O)CCc2c(C)nc3ncnn3c2C)cc1	634	-10.5% (inactive)	18.7% (inactive)	130	-84.1% (inactive)	112	-0.551 (inactive)	9.9e-06 (inactive)	0.00538 (inactive)	0.226% (inactive)	8.51% (inactive)
O=C(CSc1nnc(-c2cccnc2)o1)Nc1ccccn1	328	3.2% (inactive)	7.3% (inactive)	99.4	-60.6% (inactive)	131	-0.317 (inactive)	5.1e-06 (inactive)	0.0082 (inactive)	-56.5% (inactive)	-126% (inactive)
Cc1nc(CNS(=O)(=O)c2ccc3c(c2)OCCO3)cs1	309	0.5% (inactive)	10.1% (inactive)	106	12.1% (inactive)	110	-0.568 (inactive)	-2.7e-05 (inactive)	0.00404 (inactive)	-8.22% (inactive)	-38.6% (inactive)
O=c1[nH]c2cccnc2n1Cc1ccco1	325	-4.2% (inactive)	-15% (inactive)	114	-5.2% (inactive)	119	-0.323 (inactive)	-4.8e-05 (inactive)	0.0064 (inactive)	7.81% (inactive)	6.25% (inactive)
CCOC(=O)CSc1nnc(CNC(=O)c2cccs2)n1-c1cc(OC)ccc1OC	521	-3.3% (inactive)	-5.1% (inactive)	103	-7.4% (inactive)	95.1	-0.545 (inactive)	-2.7e-05 (inactive)	0.00509 (inactive)	0.513% (inactive)	17.5% (inactive)
COc1ccc(-c2n[nH]c(C)c2-c2ccc(Cl)cc2)c(O)c1OC	403	-9.6% (inactive)	-24.2% (inactive)	104	-45.3% (inactive)	133	-0.529 (inactive)	-0.00026 (inactive)	0.00338 (inactive)	20.1% (inactive)	24.5% (inactive)
COC(=O)c1c(N)nc(C)n1-c1ccc(OC)cc1	324	-9.2% (inactive)	32.1% (active)	70.1	2.7% (inactive)	103	-0.364 (inactive)	3e-05 (inactive)	0.00554 (inactive)	5.37% (inactive)	9.69% (inactive)
O=C(CNS(=O)(=O)c1ccc(Br)s1)N1CCN(c2ncccn2)CC1	352	2.7% (inactive)	13.7% (inactive)	101	-48.3% (inactive)	86.3	-0.532 (inactive)	-0.000106 (inactive)	0.00447 (inactive)	-5.84% (inactive)	-10.7% (inactive)
Cc1cccc(OCC(=O)Nc2ccccc2N2CCN(C(=O)C(C)C)CC2)c1C	232	-21.4% (inactive)	6% (inactive)	73.8	-26.3% (inactive)	68.6	-0.585 (inactive)	-2.3e-05 (inactive)	0.00511 (inactive)	15.5% (inactive)	25.9% (inactive)
COc1ccccc1-c1c(C)nn2c(C)c(C(C)=O)cnc12	768	-0.8% (inactive)	13.5% (inactive)	97	96.7% (active)	81.4	-0.611 (inactive)	-3.6e-05 (inactive)	0.00778 (inactive)	17.1% (inactive)	14.2% (inactive)
O=S(=O)(c1ccc(OCC(O)CN2CCc3ccccc3C2)cc1)N1CCOCC1 (stereo not drawn)	749	1.6% (inactive)	6.1% (inactive)	114	-51.2% (inactive)	132	-0.549 (inactive)	1.9e-05 (inactive)	0.00569 (inactive)	15.9% (inactive)	26.7% (inactive)
O=C(C1CCN(S(=O)(=O)c2ccc(-n3cnnn3)cc2)CC1)N1CCN(c2ccccc2)CC1	464	4.2% (inactive)	3.7% (inactive)	76.8	-101% (inactive)	120	-0.569 (inactive)	-4.3e-05 (inactive)	0.00595 (inactive)	18.7% (inactive)	18.2% (inactive)
Cc1cc(C)c2c(=O)[nH]c(=O)n(Cc3ccccc3)c2n1	303	20% (inactive)	-9.7% (inactive)	114	0.6% (inactive)	103	-0.53 (inactive)	2.6e-05 (inactive)	0.00637 (inactive)	16.5% (inactive)	27.4% (inactive)
